Data taken from ChEMBL document CHEMBL4002570, “Synthesis and cytostatic properties of polyfunctionalized furanoallocolchicinoids” (Eur J Med Chem, 2017).
Activity calls are given as the source filed them.

Legend:
BXPC-3 = assay: Cytotoxicity against 2D culture of human BxPC3 cells measured after 72 hrs by MTT assay; assay type: functional, cell-based; settings: BXPC-3, 72 h
Outline: (§1)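 Cells (tumor lines and HaCaT in DMEM with 10% FCS; bone-marrow MSC at passages 2-6) seeded at 3x10⁵ cells/mL 24 h before and allowed to adhere. Compounds dissolved in DMSO (20 mM stock), diluted 20 µM to 0.1 nM, exposed 72 h. MTT added for the last 6 h, formazan dissolved in DMSO, OD read at 540 nm. IC50 taken from titration curves.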

PANC-1 [1] = assay: Cytotoxicity against 2D culture of human PANC1 cells measured after 72 hrs by MTT assay; assay type: functional, cell-based; settings: PANC-1, 72 h; outline: as §1
COLO357 [2] = assay: Cytotoxicity against 2D culture of human Colo-357 cells measured after 72 hrs by MTT assay; assay type: functional, cell-based; settings: COLO357, 72 h; outline: as §1
MIA PaCa-2 [3] = assay: Cytotoxicity against 2D culture of human MIAPaCa2 cells measured after 72 hrs by MTT assay; assay type: functional, cell-based; settings: MIA PaCa-2, 72 h; outline: as §1
A549 = assay: Cytotoxicity against 2D culture of human A549 cells measured after 72 hrs by MTT assay; assay type: functional, cell-based; settings: A549, 72 h; outline: as §1
[4] = Cytotoxicity against 2D culture of human MSC measured after 72 hrs by MTT assay; assay type: cell-based; outline: as §1
EA.hy 926 [5] = assay: Cytotoxicity against 2D culture of human EAhy926 cells measured after 72 hrs by MTT assay; assay type: cell-based; settings: EA.hy 926, 72 h; outline: as §1
HaCaT = assay: Cytotoxicity against 2D culture of human HaCaT cells measured after 72 hrs by MTT assay; assay type: cell-based; outline: as §1
EA.hy 926 [6] = assay: Cytotoxicity against 3D culture of human EAhy926 cells up to 10000 nM measured after 72 hrs by MTT assay; assay type: cell-based; settings: ea.hy 926, 72 h
Outline: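 Spheroids formed on polyHEMA-coated plates before drug addition, then handled like 2D MTT: dilutions from 20 µM to 0.1 nM, 72 h exposure, MTT for the final 6 h, DMSO solubilization, OD at 540 nm. Inhibition index = 1 − OD(exp)/OD(control); IC50 read at the 50% cutoff.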

COLO357 [7] = assay: Induction of apoptosis in 2D culture of human Colo-357 cells assessed as accumulation at G2/M phase at 1 uM measured after 72 hrs by propidium iodide staining based flow cytometry; assay type: functional, cell-based
Outline: (§2)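 Cultures (2D or polyHEMA spheroids) exposed to 1 µM for 72 h. Cells trypsinized, washed in ice-cold PBS, fixed in 70% ethanol for 2 h at −20 °C, stained with propidium iodide 50 µg/ml plus […] 10 µg/ml. Flow cytometry with 2000 events. Phase distribution gated on dot plots; apoptotic cells excluded in 3D histograms.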

MIA PaCa-2 [8] = assay: Induction of apoptosis in 2D culture of human MIAPaCa2 cells assessed as accumulation at G2/M phase at 1 uM measured after 72 hrs by propidium iodide staining based flow cytometry; assay type: functional, cell-based
COLO357 [9] = assay: Induction of apoptosis in 3D culture of human Colo-357 cells assessed as accumulation at G2/M phase at 1 uM measured after 72 hrs by propidium iodide staining based flow cytometry; assay type: functional, cell-based; outline: as §2
MIA PaCa-2 [10] = assay: Induction of apoptosis in 3D culture of human MIAPaCa2 cells assessed as accumulation at G2/M phase at 1 uM measured after 72 hrs by propidium iodide staining based flow cytometry; assay type: functional, cell-based; outline: as §2
COLO357 [11] = assay: Disruption of mitotic spindle in human Colo-357 cells at 1 uM measured after 72 hrs by Hoechst 33342 staining based confocal microscopic analysis; assay type: functional, cell-based
COLO357 [12] = assay: Induction of beta-tubulin expression in human Colo-357 cells at 1 uM measured after 24 hrs by Hoechst 33342 staining based confocal microscopic analysis; assay type: functional, cell-based
Outline: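 Colo-357 in 2D exposed to 1 µM for 24 h, fixed, then stained with anti-β-tubulin antibody (red) and Hoechst 33342. Confocal imaging; mean fluorescence intensity from red pixel counts over several fields; significance taken at p<0.05.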

COLO357 [13] = assay: Induction of total tubulin expression in 3D culture of human Colo-357 cells measured after 48 hrs by propidium iodide staining based flow cytometry; assay type: functional, cell-based
Outline: (§3)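 Spheroids on polyHEMA exposed to 1 µM for 48 h, trypsinized, permeabilized, stained with anti-tubulin antibody and phalloidin-AlexaFluor488 for F-actin, and analyzed by flow cytometry.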

COLO357 [14] = assay: Induction of beta-tubulin expression in human Colo-357 cells assessed as mean fluorescence intensity at 1 uM measured after 24 hrs by Hoechst 33342 staining based confocal microscopic analysis (reference value: 52 +/- 12); assay type: functional
COLO357 [15] = assay: Induction of F-actin expression in 3D culture of human Colo-357 cells at 1 uM measured after 48 hrs by propidium staining based flow cytometry; assay type: functional, cell-based; outline: as §3
MIA PaCa-2 [16] = assay: Induction of F-actin expression in 3d culture of human MIAPaCa2 cells at 1 uM measured after 48 hrs by propidium staining based flow cytometry; assay type: functional, cell-based; outline: as §3
COLO357 [17] = assay: Induction of mitochondrial membrane hyperpolarization in 3D culture of human Colo-357 cells at 1 uM measured after 48 hrs by DiOC6 dye based flow cytometry; assay type: functional, cell-based
Outline: (§4)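 Spheroids on polyHEMA exposed to 1 µM for 48 h, trypsinized. Live cells stained for 1 h with DiOC₆ (mitochondrial potential), LysoTrackerRed (lysosomal potential) or propidium iodide (membrane permeability), then analyzed by flow cytometry.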

MIA PaCa-2 [18] = assay: Induction of mitochondrial membrane hyperpolarization in 3D culture of human MIAPaCa2 cells at 1 uM measured after 48 hrs by DiOC6 dye based flow cytometry; assay type: functional, cell-based; outline: as §4
COLO357 [19] = assay: Induction of lysosomal membrane hyperpolarization in 3D culture of human Colo-357 cells at 1 uM measured after 48 hrs by LysoTrackRed dye based flow cytometry; assay type: functional, cell-based; outline: as §4
MIA PaCa-2 [20] = assay: Induction of lysosomal membrane hyperpolarization in 3D culture of human MIAPaCa2 cells at 1 uM measured after 48 hrs by LysoTrackRed dye based flow cytometry; assay type: functional, cell-based; outline: as §4
COLO357 [21] = assay: Induction of cell membrane permeability in 3D culture of human Colo-357 cells at 1 uM measured after 48 hrs by propidium iodide staining based flow cytometry; assay type: functional; outline: as §4
MIA PaCa-2 [22] = assay: Induction of cell membrane permeability in 3D culture of human MIAPaCa2 cells at 1 uM measured after 48 hrs by propidium iodide staining based flow cytometry; assay type: functional; outline: as §4
PANC-1 [23] = assay: Disruption of preformed spheroids in human PANC1 cells at 1 uM measured after 48 hrs by propidium staining based flow cytometry; assay type: functional, cell-based
MIA PaCa-2 [24] = assay: Disruption of preformed spheroids in human MIAPaCa2 cells at 1 uM measured after 48 hrs by propidium staining based flow cytometry; assay type: functional, cell-based
COLO357 [25] = assay: Disruption of preformed spheroids in human Colo-357 cells at 1 uM measured after 48 hrs by propidium staining based flow cytometry; assay type: functional, cell-based

COc1cc2c(c(OC)c1OC)-c1cc3cc(C(C)O)oc3cc1C(=O)CC2 (centres undefined)
IC50 (BXPC-3): 80 nM
IC50 (PANC-1 [1]): 70 nM
IC50 (COLO357 [2]): 100 nM
IC50 (MIA PaCa-2 [3]): > 100 nM
IC50 (A549): 40 nM

COc1cc2c(c(OC)c1OC)-c1ccc(OC)c(=O)cc1[C@@H](NC(C)=O)CC2 [COLCHICINE]
IC50 (BXPC-3): 80 nM
IC50 (PANC-1 [1]): 80 nM
IC50 (COLO357 [2]): 160 nM
IC50 (MIA PaCa-2 [3]): 160 nM
IC50 (A549): 400 nM
IC50 [4]: > 800 nM
IC50 (EA.hy 926 [5]): > 800 nM
IC50 (HaCaT): 80 nM
Activity (EA.hy 926 [6]): Non-Toxic
Activity (COLO357 [7]): Active
Activity (MIA PaCa-2 [8]): Active
Activity (COLO357 [9]): Active
Activity (MIA PaCa-2 [10]): Active
Activity (COLO357 [11]): Active
Activity (COLO357 [12]): Active
Activity (COLO357 [13]): Active
Flu intensity (COLO357 [14]): 74
Activity (COLO357 [15]): inactive
Activity (MIA PaCa-2 [16]): Active
Activity (COLO357 [17]): Active
Activity (MIA PaCa-2 [18]): Active
Activity (COLO357 [19]): Active
Activity (MIA PaCa-2 [20]): Active
Activity (COLO357 [21]): Active
Activity (MIA PaCa-2 [22]): Active
Activity (PANC-1 [23]): Active
Activity (MIA PaCa-2 [24]): Active
Activity (COLO357 [25]): Active

COc1cc2c(c(OC)c1OC)-c1cc3cc(C(C)O)oc3cc1C(O)CC2 (centres undefined)
IC50 (BXPC-3): 30 nM
IC50 (PANC-1 [1]): 30 nM
IC50 (COLO357 [2]): 64 nM
IC50 (MIA PaCa-2 [3]): 64 nM
IC50 (A549): 80 nM

COc1cc2c(c(OC)c1OC)-c1cc3cc(CCO)oc3cc1C(O)CC2 (centres undefined)
IC50 (BXPC-3): 400 nM
IC50 (PANC-1 [1]): 400 nM
IC50 (COLO357 [2]): > 400 nM
IC50 (MIA PaCa-2 [3]): > 400 nM
IC50 (A549): 400 nM

COc1cc2c(c(OC)c1OC)-c1cc3cc(CCO)oc3cc1C(=O)CC2
IC50 (BXPC-3): 400 nM
IC50 (PANC-1 [1]): 400 nM
IC50 (COLO357 [2]): > 400 nM
IC50 (MIA PaCa-2 [3]): > 400 nM
IC50 (A549): 400 nM

COc1cc2c(c(OC)c1OC)-c1cc3cc(COC(C)=O)oc3cc1C(=O)CC2
IC50 (BXPC-3): 16 nM
IC50 (PANC-1 [1]): 16 nM
IC50 (COLO357 [2]): 16 nM
IC50 (MIA PaCa-2 [3]): 16 nM
IC50 (A549): 80 nM

COc1cc2c(c(OC)c1OC)-c1cc3cc(CO)oc3cc1C(=O)CC2
IC50 (BXPC-3): 16 nM
IC50 (PANC-1 [1]): 16 nM
IC50 (COLO357 [2]): 16 nM
IC50 (MIA PaCa-2 [3]): 64 nM
IC50 (A549): 16 nM
IC50 [4]: > 800 nM
IC50 (EA.hy 926 [5]): > 800 nM
IC50 (HaCaT): 16 nM
Activity (EA.hy 926 [6]): Non-Toxic
Activity (COLO357 [7]): Active
Activity (MIA PaCa-2 [8]): Active
Activity (COLO357 [9]): Active
Activity (MIA PaCa-2 [10]): Active
Activity (COLO357 [11]): Active
Activity (COLO357 [12]): Active
Activity (COLO357 [13]): Active
Flu intensity (COLO357 [14]): 73
Activity (COLO357 [15]): inactive
Activity (MIA PaCa-2 [16]): Active
Activity (COLO357 [17]): Active
Activity (MIA PaCa-2 [18]): Active
Activity (COLO357 [19]): Active
Activity (MIA PaCa-2 [20]): Active
Activity (COLO357 [21]): Active
Activity (MIA PaCa-2 [22]): Active
Activity (PANC-1 [23]): Active
Activity (MIA PaCa-2 [24]): Active
Activity (COLO357 [25]): Active

COc1cc2c(c(OC)c1OC)-c1cc3cc(CO)oc3cc1C(O)CC2 (centres undefined)
IC50 (BXPC-3): 16 nM
IC50 (PANC-1 [1]): 16 nM
IC50 (COLO357 [2]): 16 nM
IC50 (MIA PaCa-2 [3]): 16 nM
IC50 (A549): 16 nM
IC50 [4]: > 800 nM
IC50 (EA.hy 926 [5]): > 800 nM
IC50 (HaCaT): 16 nM
Activity (EA.hy 926 [6]): Non-Toxic
Activity (COLO357 [7]): Active
Activity (MIA PaCa-2 [8]): Active
Activity (COLO357 [9]): Active
Activity (MIA PaCa-2 [10]): Active
Activity (COLO357 [11]): Active
Activity (COLO357 [12]): Active
Activity (COLO357 [13]): Active
Flu intensity (COLO357 [14]): 110
Activity (COLO357 [15]): Active
Activity (MIA PaCa-2 [16]): Active
Activity (COLO357 [17]): Active
Activity (MIA PaCa-2 [18]): Active
Activity (COLO357 [19]): Active
Activity (MIA PaCa-2 [20]): Active
Activity (COLO357 [21]): Active
Activity (MIA PaCa-2 [22]): Active
Activity (PANC-1 [23]): Active
Activity (MIA PaCa-2 [24]): Active
Activity (COLO357 [25]): Active
